High-throughput results deposited in PubChem BioAssay by several laboratories.
Most compounds without a hit are left out; they make up all but 1.7% or so of the library.
proCasp3 act = procaspase-3 (human) activation; recombinant procaspase-3 D3A, Ac-DEVD-pNA absorbance 405 nm; activation, % at 8.5 µM; AID 463141; 0.11% of 330,000 active; P42574;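 active = activation above the mean of all tested compounds plus 3 SD, cut at about 21% in these data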;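 also: 0% = DMSO alone and 100% = DMSO wells spiked with extra 5 µM PC-3 D3A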
Target sequence (P42574 whole entry D9A/D28A/D175A): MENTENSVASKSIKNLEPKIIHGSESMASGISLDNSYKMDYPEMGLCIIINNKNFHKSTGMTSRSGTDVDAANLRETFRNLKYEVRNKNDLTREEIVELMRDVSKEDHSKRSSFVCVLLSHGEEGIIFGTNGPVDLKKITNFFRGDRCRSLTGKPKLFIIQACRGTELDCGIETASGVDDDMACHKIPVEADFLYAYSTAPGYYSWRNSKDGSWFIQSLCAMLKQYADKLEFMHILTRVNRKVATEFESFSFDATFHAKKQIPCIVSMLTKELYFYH
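Test system: Procaspase-3 D3A mutant; medium: Zinc-free HEPES/NaCl buffer with 0.01% Triton X-100 at pH 7.4; reagent: DEVD-pNA substrate; doses: one concentration, 8.5 µM nominal, 0.8% DMSO; times: 1 h preincubation plus 2 h reaction at 25 °C; signal: Epi-absorbance at 405 nm of released p-nitroaniline, 0 and 120 min; replicates: singlicate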
Neddylation inh = blocks human cullin neddylation | TR-FRET cullin neddylation, biochemical | calls only at 25 µM | 0.58% of 360,000 active; in the data active = inhibition above about 36%
PolyA inh = blocks polyadenylation in yeast reporter cells | S. cerevisiae SKY197-pL101 polyadenylation reporter, beta-gal luminescence; efflux-impaired pdr1/pdr3 knockout yeast; score 100 = 6 SD above DMSO | activity score, % at 12 µM | 0.02% of 300,000 active | AID 1875;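 active = lowest replicate activity score at least 50, where 100 means six control SD above control mean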;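 also: yeast exposed to compound for 9 h at 30 °C; higher score means more reporter readthrough which indicates perturbed polyadenylation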
IMP-1 inh-1 = blocks Pseudomonas aeruginosa IMP-1 metallo-beta-lactamase | inhibition, % at 5.6 µM | purified IMP-1, nitrocefin hydrolysis, epi-absorbance fluorescence | 0.45% of 290,000 active;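 active = inhibition above the mean plus 3 SD of all compounds in the same screening run, cut at about 4.5% in these data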;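 also: 0% = IMP-1 with DMSO and 100% = DMSO wells lacking enzyme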
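System: purified IMP-1; amount: IMP-1 0.2 nM before substrate addition; compound: single dose, 5.6 µM; times: 25 °C, 15 min preincubation, 25 min reaction; signal: Epi-absorbance via hydrolysed-nitrocefin quenching of white-plate fluorescence, 480/530 nm, EDTA stop; benchmarks: DMSO with and without IMP-1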
proCasp7 act = counter-screen: procaspase-7 (human) activation; AID 463210; 0.093% of 330,000 active; P55210; activation, % at 8.5 µM; recombinant procaspase-7, Ac-DEVD-pNA absorbance 405 nm; D23A/D198A/D206A triple mutant, cannot self-cleave; scale: DMSO 0, 5 µM enzyme 100;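 active = percent activation above the screen-wide mean plus 3 SD, cut at about 25% in these data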
Target sequence (P55210 whole entry D23A/D198A/D206A): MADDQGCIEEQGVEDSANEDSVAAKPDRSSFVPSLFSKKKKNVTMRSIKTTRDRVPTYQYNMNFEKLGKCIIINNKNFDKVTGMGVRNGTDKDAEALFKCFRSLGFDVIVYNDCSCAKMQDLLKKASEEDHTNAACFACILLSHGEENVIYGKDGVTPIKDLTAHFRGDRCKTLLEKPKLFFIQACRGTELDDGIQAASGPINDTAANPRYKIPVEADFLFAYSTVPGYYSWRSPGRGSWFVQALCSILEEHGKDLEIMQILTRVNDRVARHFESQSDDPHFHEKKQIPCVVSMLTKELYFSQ
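Assay system: Uncleavable procaspase-7 mutant enzyme / Input: 2 µM procaspase-7 mutant as dispensed / Dosing: single nominal 8.5 µM compound dose, 0.8% DMSO final / Timing: 1 h enzyme–compound preincubation and 2 h substrate reaction, both 25 °C / Detection: p-Nitroaniline absorbance at 405 nm, read at 0 and 120 min / Replication: singlicate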
VIM-2 inh = inhibitors of Pseudomonas aeruginosa VIM-2 metallo-beta-lactamase; purified VIM-2, nitrocefin hydrolysis, epi-absorbance fluorescence; inhibition, % at 5.6 µM; 0.89% of 290,000 active; AID 1527;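 active = inhibition above the mean of all tested compounds plus 3 SD, cutoff set per screening run, cut at about 7.5% in these data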;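 also: red hydrolysis product quenches plate fluorescence so inhibitors raise well fluorescence; 0% = enzyme with DMSO and 100% = DMSO without enzyme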
IMP-1 inh-2 = selectivity counter-screen for VIM-2 inhibitors: IMP-1 metallo-beta-lactamase inhibitors; shares compounds with VIM-2 inh; purified IMP-1, nitrocefin hydrolysis, epi-absorbance fluorescence; inhibition, % at 5.6 µM; 1,300 tested, under 10 active; AID 1856; call rule not given here;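 also: 0% = enzyme with vehicle and 100% = vehicle without enzyme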
VIM-2 FRET inh = VIM-2 FRET inhibition, artifact counter-screen; 23% of 1,300 active; AID 1857; purified VIM-2, CCF2 FRET substrate hydrolysis; inhibition, % at 5.6 µM; shares compounds with VIM-2 inh;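 active = inhibition above the mean of all tested compounds plus 3 SD, cut at about 19% in these data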;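 also: 0% = VIM-2 plus DMSO and 100% = no enzyme wells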
TEM-1 counter = selectivity counter-screen for VIM-2 inhibitors: E. coli TEM-1 inhibitors; Purified TEM-1, nitrocefin hydrolysis, epi-absorbance fluorescence; 3% of 1,300 active; inhibition, % at 5.6 µM; shares compounds with VIM-2 inh;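 active = inhibition above that campaign's mean inhibition plus 3 SD, cut at about 0.46% in these data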;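 also: 0% = TEM-1 with DMSO and 100% = TEM-1 with 100 µM potassium clavulanate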
VIM-2 inh conf = confirmation of P. aeruginosa VIM-2 metallo-beta-lactamase inhibitors. purified VIM-2, nitrocefin hydrolysis, epi-absorbance. inhibition, % at 5.6 µM. shares compounds with VIM-2 inh. 96% of 1,300 active;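 active = inhibition of the VIM-2 beta-lactamase enzyme above about 11% from the earlier first-round screen, limit read from the data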;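 also: 0% = VIM-2 with DMSO and 100% = buffer wells without enzyme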
* = called active by the depositor; i = inactive; · = no result given.

SMILES	proCasp3 act	Neddylation inh	PolyA inh	IMP-1 inh-1	proCasp7 act	VIM-2 inh	IMP-1 inh-2	VIM-2 FRET inh	TEM-1 counter	VIM-2 inh conf
O=C(NCCCN1CCCC1)c1cc2c(Cl)nc3ccccc3c2s1	0	i	-20	0	7	22*	-2	9	-7	35*
CCCc1cc(=O)oc2cc(OC(C)C(=O)NCCCn3ccnc3)ccc12 (stereo unspecified)	-3	i	-7	-1	-4	4	·	·	·	·
CCN(CC)CCNC(=O)c1cc2c(=O)n(C)c3ccccc3c2s1	-3	·	-5	-2	4	18*	-2	8	-6	26*
Cc1c(NC(=O)CSc2ccc(Cl)cc2)cccc1-c1nc2cc(Cl)ccc2o1	12	i	21	-1	5	-3	·	·	·	·
O=C(NNC(=O)c1cccc(-n2cccc2)c1)c1ccc(F)cc1	4	i	4	·	1	·	·	·	·	·
Cc1cc(C)c(NS(=O)(=O)c2cccc3cccnc23)c(C)c1	0	i	-4	-4	5	0	·	·	·	·
Cc1cc(C)c2c(c1)c1nnc(SCCN3CCOCC3)nc1n2C	·	i	-10	-3	·	23*	-2	3	-5	31*
CCOc1ccc(C(=O)Cn2cnnc2C#N)cc1	-1	i	8	-4	4	-2	·	·	·	·
COc1ccc(S(=O)(=O)N(CC(=O)O)c2ccccc2)cc1	0	i	4	-1	1	-1	·	·	·	·
Cc1cc(C)cc(Nc2c3c(nc4ncnn24)CCC3)c1	-10	i	25	-3	0	32*	-2	0	-6	48*
CCC(=O)N(Cc1cc(=O)[nH]c2ccccc12)c1cccc(C)c1	3	i	·	-1	-1	1	·	·	·	·
COc1cc2c(cc1OC)C(C)N(C(=O)c1nccnc1C(=O)O)CC2 (stereo unspecified)	7	i	-11	-2	4	20*	-3	43*	-6	33*
c1cn(CCCNc2ncnc3sc4c(c23)CCC4)cn1	-8	i	0	-2	-5	28*	-3	-10	-8	56*
COCCCNc1c2c3c(cccc3[nH]c1=O)C(=O)c1ccccc1-2	-4	i	·	-3	-11	34*	73*	4	137*	87*
Cc1nc2ccccc2c2oc(C(=O)NCCN3CCN(C)CC3)cc12	13	i	-13	-6	-6	42*	-4	1	-8	53*
CCn1c(=S)sc2c(=O)n(CC(=O)Nc3ccccc3)c(C)nc21	10	i	1	-4	15	0	·	·	·	·
CC(Oc1ccc2c3c(c(=O)oc2c1)CCC3)C(=O)NCc1ccccn1 (stereo unspecified)	3	i	3	0	7	21*	-2	3	-5	29*
COc1cc(C(CC(=O)N2CCCC2)c2c(OC)cc(OC)c3ccc(=O)oc23)cc(OC)c1OC (stereo unspecified)	5	i	1	·	2	·	·	·	·	·
Cc1n(CC(O)COCc2ccccc2)c2ccccc2[n+]1C (stereo unspecified)	-1	i	16	0	-8	-3	·	·	·	·
Cc1c2c(n3c(nc4ccccc43)c1C#N)N(CCCN(C)C)CC2	-1	·	1	-2	-4	32*	-3	-90	-8	48*
O=C(CSc1nnc(NC(=O)c2ccccc2F)s1)NCc1ccco1	-2	i	-13	-1	-4	41*	-3	68*	-6	49*
O=c1[nH]c(CN2CCN(c3ccccc3)CC2)nc2ccccc12	0	i	8	-2	0	-1	·	·	·	·
Cc1ccc(Cl)cc1-n1c(=O)cc(N2CCN(C(=O)c3ccco3)CC2)[nH]c1=O	-3	i	7	-3	-1	-3	·	·	·	·
CNC[C@H](CC1CCCCC1)NC[C@H](CO)NCCc1cccc(C(F)(F)F)c1	-2	i	-8	-1	4	21*	-3	-5	-6	30*
CN1CCN(c2ccc(NC(=O)c3ccc4c(c3)OCO4)cc2)CC1	-6	i	-15	-4	-2	18*	-4	0	-7	31*
SMILES	proCasp3 act	Neddylation inh	PolyA inh	IMP-1 inh-1	proCasp7 act	VIM-2 inh	IMP-1 inh-2	VIM-2 FRET inh	TEM-1 counter	VIM-2 inh conf
COC(=O)c1c(NC(=O)c2ccccc2F)sc(C(=O)N2CCOCC2)c1C	6	i	13	-2	12	13*	-3	1	-7	20*
COc1cc(C(=O)Nc2ccccc2N2CCN(S(C)(=O)=O)CC2)cc(OC)c1OC	4	i	-8	-3	12	-1	·	·	·	·
CN1CCN(c2nnc(-c3ccc(F)cc3)c3ccccc23)CC1	-1	i	6	-1	5	31*	-1	6	-3	42*
Cc1ccc(S(=O)(=O)Nc2cccc(C(=O)N3CCCC3)c2)cc1F	10	i	9	·	-5	·	·	·	·	·
CCc1ccc(-c2ccc3nnc(SC)n3n2)cc1	-1	i	-20	-3	2	5	·	·	·	·
O=C(O)c1ccccc1C(=O)c1cccc2ccccc12	6	i	-17	-3	-3	31*	-3	54*	-5	35*
COc1ccc(/C=C/C(=O)NC(=S)NNC(=O)c2cc(OC)c(OC)c(OC)c2)cc1OC	-15	i	-16	0	-9	-1	·	·	·	·
O=C(CSc1cn[nH]n1)Nc1ccccc1C(=O)O	-11	i	-14	-1	-16	20*	-2	40*	-4	23*
CCCCN(CC)CCNC(=O)c1cc2c(=O)n(C)c3ccccc3c2s1	2	·	3	1	6	21*	-2	11	-6	27*
COc1ccc2c(c1)c1ncn(CCN3CCNCC3)c(=O)c1n2C	-3	·	-4	-1	-3	14*	-1	0	-8	31*
COc1cc2c(cc1OC)/C(=C/C(=O)c1ccc(F)cc1)NCC2	2	i	0	-2	12	14*	-3	-5	-6	19*
